The subject of assay [1] is Enterococcus faecium. Kind of assay: Antibacterial activity evaluated as minimum inhibitory concentration against 569 Enterococcus faecium (GRE). Format: functional. The gist of the method:
(§1)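 Broth microdilution in Mueller Hinton broth per NCCLS procedure; repeat results usually identical, always within 2-fold. GISA strains 3797 (HIP-5836 New Jersey) and 3798 (HIP-5827 Michigan); 533 S. epidermidis and 602 S. haemolyticus are clinical isolates; vancomycin-resistant enterococci have confirmed genotype.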

Assay [2] relates to Enterococcus faecalis. Kind of assay: Antibacterial activity evaluated as minimum inhibitory concentration against 559 Enterococcus faecalis (GSE). Format: functional. Also on record: unit not given beside the values. The gist of the method:
as §1

In assay [3] the test system is Enterococcus faecalis. Description: Antibacterial activity evaluated as minimum inhibitory concentration against 560 Enterococcus faecalis (GRE). Format: functional. The essentials: as §1
The subject of assay [4] is Enterococcus faecium. Kind of assay: Antibacterial activity evaluated as minimum inhibitory concentration against 568 Enterococcus faecium (GSE). The format is functional. The essentials: as §1
The test system of assay [5] is Staphylococcus aureus. Description: Antibacterial activity evaluated as minimum inhibitory concentration against 3797 Staphylococcus aureus (GISA). The arrangement: unit not given beside the values. Format: functional. The essentials: as §1
Assay [6] concerns Staphylococcus aureus. Kind of assay: Antibacterial activity evaluated as minimum inhibitory concentration against 3798 Staphylococcus aureus (GISA). The arrangement: unit not given beside the values. The format is functional. The essentials:
as §1

Assay [7] relates to Staphylococcus epidermidis. Description: Antibacterial activity evaluated as minimum inhibitory concentration against 533 Staphylococcus epidermidis. The format is functional. The essentials:
as §1

In assay [8] the test system is Staphylococcus haemolyticus. Description: Antibacterial activity evaluated as minimum inhibitory concentration against 602 Staphylococcus haemolyticus. Also on record: unit not given beside the values.
Assay [9] deals with Nucleic Acid. Kind of assay: Inhibition of the peptidoglycan synthesis in the absence of dipeptide bonding using UDP-MurNAc-pentapeptide. Format: nucleic-acid assay. The essentials:
(§2)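 Peptidoglycan synthesis run on filter plates with E. coli OV58 (pTA9) membranes, UDP-MurNAc-pentapeptide or UDP-MurNAc-tetrapeptide plus UDP-N-acetyl-[14C]-D-glucosamine as substrates; radiolabel incorporation into peptidoglycan measured. IC50 from at least six drug concentrations in duplicate, fitted by four-parameter logistic nonlinear regression.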

Assay [10] concerns Nucleic Acid. Description: Inhibition of the peptidoglycan synthesis in the absence of dipeptide bonding using UDP-MurNAc-tetrapeptide. The format is nucleic-acid assay. The essentials:
as §2

The test system of assay [11] is Nucleic Acid. Kind of assay: Ratio UDP-MurNAc-tetrapeptide to UDP-MurNAc-Pentapeptide. Format: nucleic-acid assay.

The text below walks through data of ChEMBL document CHEMBL1135893, “Synthesis and mode of action of hydrophobic derivatives of the glycopeptide antibiotic eremomycin and des-(N-methyl-D-leucyl)eremomycin against glycopeptide-sensitive and -resistant bacteria” (J Med Chem, 2002).

Structures are written as SMILES. A value given as a limit tells only on which side of the number the result lay.

In the case of `CN[C@H](CC(C)C)C(=O)N[C@H]1C(=O)N[C@@H](CC(N)=O)C(=O)N[C@H]2C(=O)N[C@H]3C(=O)N[C@H](C(=O)N[C@H](C(=O)O)c4cc(O)cc(O)c4-c4cc3ccc4O)[C@H](O[C@H]3C[C@@](C)(N)[C@@H](O)[C@@H](C)O3)c3cccc(c3)Oc3cc2cc(c3O[C@@H]2O[C@@H](CO)[C@H](O)[C@@H](O)[C@@H]2O[C@H]2C[C@@](C)(N)[C@@H](O)[C@@H](C)O2)Oc2ccc(cc2Cl)[C@H]1O`, the MIC with Enterococcus faecium [1] is on record as more than 128; in the assay on Enterococcus faecalis [2], 0.25; with Enterococcus faecalis [3], more than 128; against Enterococcus faecium [4], 0.25; against Staphylococcus aureus [5], 8; with Staphylococcus aureus [6], 8. Besides, the MIC in [7] and in assay [8] was 0.25 throughout.

Consider `CCCCCCCCCCNCc1c(O)cc2c(c1O)-c1cc(ccc1O)[C@H]1NC(=O)[C@@H]3NC(=O)[C@H](CC(N)=O)NC(=O)[C@H](NC(=O)[C@@H](CC(C)C)NC)[C@H](O)c4ccc(c(Cl)c4)Oc4cc3cc(c4O[C@@H]3O[C@@H](CO)[C@H](O)[C@@H](O)[C@@H]3O[C@H]3C[C@@](C)(N)[C@@H](O)[C@@H](C)O3)Oc3cccc(c3)[C@@H](O[C@H]3C[C@@](C)(N)[C@@H](O)[C@@H](C)O3)[C@H](NC1=O)C(=O)N[C@@H]2C(=O)O`, for which the MIC in the assay with Enterococcus faecium [1] is 8; against Enterococcus faecalis [2], 0.5; with Enterococcus faecalis [3] it was 8; in the assay on Enterococcus faecium [4], 0.5; against Staphylococcus aureus [5], 2; in the assay with Staphylococcus aureus [6], 2. Further, the MIC in assay [7] and in assay [8] was 0.25 in each case.

In the case of `CCCCCCCCCCNC(=O)[C@H]1NC(=O)[C@H]2NC(=O)[C@H](NC(=O)[C@@H]3NC(=O)[C@H](CC(N)=O)NC(=O)[C@H](N)[C@H](O)c4ccc(c(Cl)c4)Oc4cc3cc(c4O[C@@H]3O[C@@H](CO)[C@H](O)[C@@H](O)[C@@H]3O[C@H]3C[C@@](C)(N)[C@@H](O)[C@@H](C)O3)Oc3cccc(c3)[C@H]2O[C@H]2C[C@@](C)(N)[C@@H](O)[C@@H](C)O2)c2ccc(O)c(c2)-c2c(O)cc(O)cc21`, the MIC turned out to be 2 with Enterococcus faecium [1]; 2 against Enterococcus faecalis [2]; 4 against Enterococcus faecalis [3]; 2 with Enterococcus faecium [4]; 4 against Staphylococcus aureus [5]; 8 against Staphylococcus aureus [6]. Moreover, the MIC is given as 0.5 in assay [7] and 1 in assay [8].

In the case of `CN[C@@H](CC(C)C)C(=O)N[C@H]1C(=O)N[C@@H](CC(N)=O)C(=O)N[C@H]2C(=O)N[C@H]3C(=O)N[C@H](C(=O)N[C@H](C(=O)O)c4cc(O)cc(O)c4-c4cc3ccc4O)[C@H](O[C@H]3C[C@@](C)(N)[C@@H](O)[C@@H](C)O3)c3cccc(c3)Oc3cc2cc(c3O[C@@H]2O[C@@H](CO)[C@H](O)[C@@H](O)[C@@H]2O[C@H]2C[C@@](C)(NCc3ccc(-c4ccc(Cl)cc4)cc3)[C@@H](O)[C@@H](C)O2)Oc2ccc(cc2Cl)[C@H]1O`, the IC50 in the assay with Nucleic Acid [9] amounted to 120 nM; in the assay with Nucleic Acid [10], 2700 nM. Further, the Ratio in the assay on Nucleic Acid [11] came to 23.

In the case of `CN[C@H](CC(C)C)C(=O)N[C@H]1C(=O)N[C@@H](CC(N)=O)C(=O)N[C@H]2C(=O)N[C@H]3C(=O)N[C@H](C(=O)N[C@H](C(=O)O)c4cc(O)c(CNCc5ccc(-c6ccc(Cl)cc6)cc5)c(O)c4-c4cc3ccc4O)[C@H](O[C@H]3C[C@@](C)(N)[C@@H](O)[C@@H](C)O3)c3cccc(c3)Oc3cc2cc(c3O[C@@H]2O[C@@H](CO)[C@H](O)[C@@H](O)[C@@H]2O[C@H]2C[C@@](C)(N)[C@@H](O)[C@@H](C)O2)Oc2ccc(cc2Cl)[C@H]1O`, the MIC with Enterococcus faecium [1] was determined as 8; against Enterococcus faecalis [2] it was 1; in the assay on Enterococcus faecalis [3], 16; in the assay with Enterococcus faecium [4], 1; against Staphylococcus aureus [5], 2; in the assay on Staphylococcus aureus [6], 2. Besides, the MIC in assay [7] was determined as 0.5; in [8], 0.25.

For `CN[C@H](CC(C)C)C(=O)N[C@H]1C(=O)N[C@@H](CC(N)=O)C(=O)N[C@H]2C(=O)N[C@H]3C(=O)N[C@H](C(=O)N[C@H](C(=O)O)c4cc(O)cc(O)c4-c4cc3ccc4O)[C@H](O[C@H]3C[C@@](C)(N)[C@@H](O)[C@@H](C)O3)c3cccc(c3)Oc3cc2cc(c3O[C@@H]2O[C@@H](CO)[C@H](O)[C@@H](O)[C@@H]2O[C@H]2C[C@@](C)(NCc3ccc(-c4ccc(Cl)cc4)cc3)[C@@H](O)[C@@H](C)O2)Oc2ccc(cc2Cl)[C@H]1O`, the MIC in the assay with Enterococcus faecium [1] was determined as 4; in the assay on Enterococcus faecalis [2], 4; against Enterococcus faecalis [3], 8; with Enterococcus faecium [4] it was 2; in the assay with Staphylococcus aureus [5], 4; in the assay on Staphylococcus aureus [6], 4. Also, the MIC in [7] turned out to be 2; in assay [8], 4.

Take `CN[C@@H](CC(C)C)C(=O)N[C@H]1C(=O)N[C@@H](CC(N)=O)C(=O)N[C@H]2C(=O)N[C@H]3C(=O)N[C@H](C(=O)N[C@H](C(=O)O)c4cc(O)cc(O)c4-c4cc3ccc4O)[C@H](O[C@H]3C[C@@](C)(N)[C@@H](O)[C@@H](C)O3)c3cccc(c3)Oc3cc2cc(c3O[C@@H]2O[C@@H](CO)[C@H](O)[C@@H](O)[C@@H]2O[C@H]2C[C@@](C)(N)[C@@H](O)[C@@H](C)O2)Oc2ccc(cc2Cl)[C@H]1O`: the IC50 was 300 nM in the assay on Nucleic Acid [9] and more than 640000 nM in the assay on Nucleic Acid [10]. In addition, the Ratio with Nucleic Acid [11] is more than 2300.

Turning to `CCCCCCCCCCN[C@]1(C)C[C@H](O[C@@H]2[C@H](Oc3c4cc5cc3Oc3ccc(cc3Cl)[C@@H](O)[C@@H](N)C(=O)N[C@@H](CC(N)=O)C(=O)N[C@H]5C(=O)N[C@H]3C(=O)N[C@H](C(=O)N[C@H](C(=O)O)c5cc(O)cc(O)c5-c5cc3ccc5O)[C@H](O[C@H]3C[C@@](C)(N)[C@@H](O)[C@@H](C)O3)c3cccc(c3)O4)O[C@@H](CO)[C@H](O)[C@H]2O)O[C@H](C)[C@@H]1O`, the MIC against Enterococcus faecium [1] was 16; in the assay on Enterococcus faecalis [2], 8; against Enterococcus faecalis [3], 16; against Enterococcus faecium [4] it was 8; against Staphylococcus aureus [5], 8; with Staphylococcus aureus [6], 16. The MIC in assay [7] is recorded as 4; in assay [8] it was 8.

For `C[C@H]1O[C@@H](O[C@@H]2[C@H](Oc3c4cc5cc3Oc3ccc(cc3Cl)[C@@H](O)[C@@H](N)C(=O)N[C@@H](CC(N)=O)C(=O)N[C@H]5C(=O)N[C@H]3C(=O)N[C@H](C(=O)N[C@H](C(=O)NCc5ccc(-c6ccc(Cl)cc6)cc5)c5cc(O)cc(O)c5-c5cc3ccc5O)[C@H](O[C@H]3C[C@@](C)(N)[C@@H](O)[C@@H](C)O3)c3cccc(c3)O4)O[C@@H](CO)[C@H](O)[C@H]2O)C[C@@](C)(N)[C@H]1O`, the MIC against Enterococcus faecium [1] is listed as 2; against Enterococcus faecalis [2], 4; with Enterococcus faecalis [3], 4; against Enterococcus faecium [4], 4; in the assay on Staphylococcus aureus [5] it was 8; against Staphylococcus aureus [6], 8. Besides, the MIC in assay [7] and in assay [8] was 4 throughout.

As to `C[C@H]1O[C@@H](O[C@@H]2[C@H](Oc3c4cc5cc3Oc3ccc(cc3Cl)[C@@H](O)[C@@H](N)C(=O)N[C@@H](CC(N)=O)C(=O)N[C@H]5C(=O)N[C@H]3C(=O)N[C@H](C(=O)N[C@H](C(=O)O)c5cc(O)cc(O)c5-c5cc3ccc5O)[C@H](O[C@H]3C[C@@](C)(N)[C@@H](O)[C@@H](C)O3)c3cccc(c3)O4)O[C@@H](CO)[C@H](O)[C@H]2O)C[C@@](C)(N)[C@H]1O`, the MIC is reported as more than 128 in the assay with Enterococcus faecium [1]; 16 against Enterococcus faecalis [2]; more than 128 in the assay on Enterococcus faecalis [3]; 16 against Enterococcus faecium [4]; 64 with Staphylococcus aureus [5]; 64 with Staphylococcus aureus [6]. The MIC in assay [7] and in [8] was 16 each time.

Regarding `CN[C@H](CC(C)C)C(=O)N[C@H]1C(=O)N[C@@H](CC(N)=O)C(=O)N[C@H]2C(=O)N[C@H]3C(=O)N[C@H](C(=O)N[C@H](C(=O)NCc4ccc(-c5ccc(Cl)cc5)cc4)c4cc(O)cc(O)c4-c4cc3ccc4O)[C@H](O[C@H]3C[C@@](C)(N)[C@@H](O)[C@@H](C)O3)c3cccc(c3)Oc3cc2cc(c3O[C@@H]2O[C@@H](CO)[C@H](O)[C@@H](O)[C@@H]2O[C@H]2C[C@@](C)(N)[C@@H](O)[C@@H](C)O2)Oc2ccc(cc2Cl)[C@H]1O`, the MIC in the assay with Enterococcus faecium [1] is 4; against Enterococcus faecalis [2], 2; in the assay on Enterococcus faecalis [3], 4; against Enterococcus faecium [4], 1; in the assay with Staphylococcus aureus [5], 4; in the assay on Staphylococcus aureus [6], 4. Further, the MIC in assay [7] turned out to be 2; in assay [8], 1.

What is called IC50 is the concentration needed to halve the response being measured.
